Experimental data of several laboratories.
Each line is one published result; the experiments were not run side by side.
Target: Dual specificity tyrosine-phosphorylation-regulated kinase 1A (DYRK1A, Homo sapiens, UniProt Q13627)

Compound | read-out | action | technique | concentration | measurement | value
CN1CCN(C(=O)c2ccc(NC(=O)Nc3ccc(N(C)c4ccnc(Nc5ccc(CS(C)(=O)=O)cc5)n4)cc3)cc2)CC1 | binding |  |  | 1 µM | remaining binding | 62%
CC(=O)ON=C1C=CC(=C(C#N)c2ccccc2)C=C1 | enzyme activity | inhibitor | ADP detection | 2 µM | activity vs control | 99%
CC#CC(=O)N1CCC[C@H]1c1nc(-c2ccc(C(=O)Nc3ccccn3)cc2)c2c(N)nccn12 | enzyme activity | inhibitor |  | 1 µM | inhibition | 3%
C=C(C)C1CCC(C)=C1COC(=O)c1cc([N+](=O)[O-])cc([N+](=O)[O-])c1 (stereo not shown) | enzyme activity | inhibitor | ADP detection | 10 µM | inhibition | 10.3%
C1=C/COCc2cc(ccc2OCCN2CCCC2)Nc2nccc(n2)-c2cccc(c2)COC/1 | binding |  |  | 0.1 µM | remaining binding | 52%
C=CC(=O)N1CCC([C@@H]2CCNc3c(C(N)=O)c(-c4ccc(Oc5ccccc5)cc4)nn32)CC1 | cell-free assay |  |  | 1 µM | inhibition | 3%
O=[N+]1C=CC(=C2C=CN([O-])C=C2)C=C1 | enzyme activity | inhibitor | ADP detection | 10 µM | inhibition | 52.8%
CCCCC(=O)Nc1ccc(-c2ccc3ncn(CCC)c(=O)c3c2)cn1 | binding |  | competition with immobilised ligand | 0.5 µM | remaining binding | 81%
c1cnc(-c2nnc3sc(C45CC6CC(CC(C6)C4)C5)nn23)cn1 | enzyme activity | inhibitor | ADP detection | 10 µM | inhibition | 8.44%
COc1ccc2oc(-c3ccc4nc(N)oc4c3)c/c(=N\c3ccccc3NC(=O)CCN)c2c1 | binding |  | competition with immobilised ligand | 1 µM | remaining binding | 111%
CCOC(=O)c1c(NC(=O)CCC(=O)OC)sc2c1CCCC2 | enzyme activity | inhibitor | ADP detection | 10 µM | inhibition | 18.3%
CC(C)S(=O)(=O)c1ccc2nccc(Nc3ccc4sc(C5CCCC5)nc4c3)c2c1 | enzyme activity | inhibitor |  | 1 µM | activity vs control | 103%
C[C@H]1CC[C@H](n2c3cnccc3c3cnc(Nc4ccc5c(n4)CCN(C(=O)CO)C5)nc32)CC1 | cell-free assay |  |  | 1 µM | remaining signal | 0%
